Results as given in ChEMBL document CHEMBL4627281, “A small molecule inhibitor of PCSK9 that antagonizes LDL receptor binding via interaction with a cryptic PCSK9 binding groove” (Bioorg Med Chem, 2020).

biological target: PCSK9/LDLR (Homo sapiens, UniProt Q8NBP7); assay: Inhibition of recombinant human His-tagged PCSK9 interaction with recombinant LDLR AB domain (unknown origin) measured after 3 hrs by horseradish peroxidase-coupled TMB substrate based spectrophotometry; type: protein assay; conditions: not given
In short: (§1)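 ELISA plates pre-coated with LDLR-EGF-AB domain. Compounds serially diluted from 10 mM DMSO stocks in reaction buffer, with 7 ng His-tagged human PCSK9 added, 3 h at room temperature with shaking. Binding detected with biotinylated anti-His antibody (1 h), then HRP-streptavidin (20 min), then substrate (15 min); absorbance read at 450/540 nm. IC50 taken from the % inhibition curve.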

Sequence of PCSK9/LDLR (Q8NBP7 31-152 limits assumed): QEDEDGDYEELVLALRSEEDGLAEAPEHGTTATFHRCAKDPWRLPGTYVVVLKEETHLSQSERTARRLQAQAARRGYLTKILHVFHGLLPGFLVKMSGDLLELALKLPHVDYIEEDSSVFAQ
Sequence of PCSK9/LDLR (Q8NBP7 153-692 limits assumed): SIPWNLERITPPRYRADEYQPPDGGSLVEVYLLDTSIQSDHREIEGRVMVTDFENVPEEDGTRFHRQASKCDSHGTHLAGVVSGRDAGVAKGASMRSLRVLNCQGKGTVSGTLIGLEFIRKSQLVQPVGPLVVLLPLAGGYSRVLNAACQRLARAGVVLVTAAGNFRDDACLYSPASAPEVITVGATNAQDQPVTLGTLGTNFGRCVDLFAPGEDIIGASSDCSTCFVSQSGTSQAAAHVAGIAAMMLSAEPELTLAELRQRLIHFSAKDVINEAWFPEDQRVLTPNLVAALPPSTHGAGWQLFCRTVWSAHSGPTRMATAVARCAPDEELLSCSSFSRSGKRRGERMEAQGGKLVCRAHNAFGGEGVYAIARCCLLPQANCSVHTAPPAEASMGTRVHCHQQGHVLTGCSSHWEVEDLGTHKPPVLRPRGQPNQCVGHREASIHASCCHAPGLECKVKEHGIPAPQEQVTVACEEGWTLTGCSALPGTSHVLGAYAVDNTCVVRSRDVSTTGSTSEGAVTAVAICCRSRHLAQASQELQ
Sequence of PCSK9/LDLR (P01130 22-860 partner limits assumed): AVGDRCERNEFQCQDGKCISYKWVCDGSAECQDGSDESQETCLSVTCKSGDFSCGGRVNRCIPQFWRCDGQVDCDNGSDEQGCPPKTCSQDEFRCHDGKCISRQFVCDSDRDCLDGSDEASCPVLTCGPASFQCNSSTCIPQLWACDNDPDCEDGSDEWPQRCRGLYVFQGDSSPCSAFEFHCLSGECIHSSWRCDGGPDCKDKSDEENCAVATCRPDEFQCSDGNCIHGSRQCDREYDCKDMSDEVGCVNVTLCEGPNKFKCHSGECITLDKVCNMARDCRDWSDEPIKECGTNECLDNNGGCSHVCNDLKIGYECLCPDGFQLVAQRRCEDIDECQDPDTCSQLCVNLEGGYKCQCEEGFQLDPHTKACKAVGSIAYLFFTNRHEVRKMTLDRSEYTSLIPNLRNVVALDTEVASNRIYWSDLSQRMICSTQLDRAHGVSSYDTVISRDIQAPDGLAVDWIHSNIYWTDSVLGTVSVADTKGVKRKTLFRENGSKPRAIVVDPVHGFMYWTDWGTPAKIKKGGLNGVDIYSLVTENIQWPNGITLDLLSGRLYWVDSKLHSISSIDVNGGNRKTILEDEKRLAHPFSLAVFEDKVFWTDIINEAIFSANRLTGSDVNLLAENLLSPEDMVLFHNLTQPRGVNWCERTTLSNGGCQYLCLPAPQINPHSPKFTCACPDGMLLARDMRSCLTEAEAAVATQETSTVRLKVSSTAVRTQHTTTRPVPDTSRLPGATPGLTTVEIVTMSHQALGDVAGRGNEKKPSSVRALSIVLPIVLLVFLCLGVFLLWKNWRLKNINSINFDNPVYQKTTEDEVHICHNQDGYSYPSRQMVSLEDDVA

| Compound | IC50 |
| --- | --- |
| Cc1cn(-c2cc(CCS(N)(=O)=O)cc(NC(=O)c3ccc(C)c(Nc4nccc(-c5ccccc5)n4)c3)c2)cn1 | 13.4 µM |
| Cc1cn(-c2cc(/C=C/C(=O)O)cc(NC(=O)c3ccc(C)c(Nc4nccc(-c5ccccc5)n4)c3)c2)cn1 | 11.3 µM |
| Cc1cn(-c2cc(NC(=O)c3ccc(C)c(Oc4ccccc4)c3)cc(C(F)(F)F)c2)cn1 | 13.4 µM |

The next compounds have a lower IC50 than those just listed; values first:

| IC50 | Compound |
| --- | --- |
| 9.8 µM | Cc1cn(-c2cc(NC(=O)c3ccc(C)c(Nc4nccc(-c5cccnc5)n4)c3)cc(C(F)(F)F)c2)cn1 [NILOTINIB] |
| 0.758 µM | Cc1cn(-c2cc(NC(=O)c3ccc(C)c(Nc4nccc(-c5ccccc5)n4)c3)cc(N3CCN(C)CC3)c2)cn1 |

biological target: Mast/stem cell growth factor receptor Kit (Homo sapiens, UniProt P10721); assay: Inhibition of recombinant human N-terminal GST-tagged c-Kit (544 to end residues) expressed in baculovirus infected Sf21 insect cells using FAM-labelled P22 peptide as substrate preincubated for 10 mins followed by substrate addition and measured after 1 hr in presence of ATP by fluorescence assay; conditions: not given
Sequence (P10721 whole entry): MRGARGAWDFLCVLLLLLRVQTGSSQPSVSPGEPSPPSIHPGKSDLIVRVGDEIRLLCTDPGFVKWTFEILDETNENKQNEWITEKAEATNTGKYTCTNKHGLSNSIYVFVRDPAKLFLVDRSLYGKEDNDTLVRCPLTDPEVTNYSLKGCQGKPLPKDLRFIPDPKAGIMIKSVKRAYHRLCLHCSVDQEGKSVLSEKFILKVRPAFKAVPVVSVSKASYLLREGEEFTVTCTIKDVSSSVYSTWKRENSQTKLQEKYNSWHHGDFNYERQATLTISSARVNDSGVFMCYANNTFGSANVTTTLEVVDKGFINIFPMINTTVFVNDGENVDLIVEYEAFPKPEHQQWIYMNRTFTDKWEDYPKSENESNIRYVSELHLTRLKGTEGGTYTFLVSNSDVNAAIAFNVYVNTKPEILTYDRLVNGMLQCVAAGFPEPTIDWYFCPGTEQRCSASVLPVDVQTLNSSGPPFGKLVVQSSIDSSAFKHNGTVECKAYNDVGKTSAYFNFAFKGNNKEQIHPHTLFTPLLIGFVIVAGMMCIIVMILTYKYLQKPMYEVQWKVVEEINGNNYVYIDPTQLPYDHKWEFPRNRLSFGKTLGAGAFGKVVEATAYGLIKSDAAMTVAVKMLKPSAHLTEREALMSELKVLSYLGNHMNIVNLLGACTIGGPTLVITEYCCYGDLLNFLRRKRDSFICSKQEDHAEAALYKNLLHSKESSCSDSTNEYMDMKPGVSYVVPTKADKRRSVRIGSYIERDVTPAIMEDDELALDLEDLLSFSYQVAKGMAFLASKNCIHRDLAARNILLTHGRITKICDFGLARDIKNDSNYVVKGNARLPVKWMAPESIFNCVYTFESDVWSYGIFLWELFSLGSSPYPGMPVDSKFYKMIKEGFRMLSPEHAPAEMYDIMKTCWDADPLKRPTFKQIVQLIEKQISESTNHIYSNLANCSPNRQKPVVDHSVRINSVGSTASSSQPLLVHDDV

| Compound | IC50 |
| --- | --- |
| Cc1cn(-c2cc(CCS(N)(=O)=O)cc(NC(=O)c3ccc(C)c(Nc4nccc(-c5ccccc5)n4)c3)c2)cn1 | 6 µM |
| Cc1cn(-c2cc(/C=C/C(=O)O)cc(NC(=O)c3ccc(C)c(Nc4nccc(-c5ccccc5)n4)c3)c2)cn1 | 2.77 µM |
| Cc1cn(-c2cc(NC(=O)c3ccc(C)c(Oc4ccccc4)c3)cc(C(F)(F)F)c2)cn1 | 0.618 µM |
| Cc1cn(-c2cc(NC(=O)c3ccc(C)c(Nc4nccc(-c5ccccc5)n4)c3)cc(N3CCN(C)CC3)c2)cn1 | 2.88 µM |

biological target: Tyrosine-protein kinase ABL1 (Homo sapiens, UniProt P00519); assay: (§2) Inhibition of recombinant human N-terminal His-tagged Abl (2 to 1130 residues) expressed in baculovirus expression system using FAM-labelled P2 peptide as substrate preincubated for 10 mins followed by substrate addition and measured after 1 hr in presence of ATP by fluorescence assay; conditions: not given
Sequence (P00519 whole entry, the tested form may be a part): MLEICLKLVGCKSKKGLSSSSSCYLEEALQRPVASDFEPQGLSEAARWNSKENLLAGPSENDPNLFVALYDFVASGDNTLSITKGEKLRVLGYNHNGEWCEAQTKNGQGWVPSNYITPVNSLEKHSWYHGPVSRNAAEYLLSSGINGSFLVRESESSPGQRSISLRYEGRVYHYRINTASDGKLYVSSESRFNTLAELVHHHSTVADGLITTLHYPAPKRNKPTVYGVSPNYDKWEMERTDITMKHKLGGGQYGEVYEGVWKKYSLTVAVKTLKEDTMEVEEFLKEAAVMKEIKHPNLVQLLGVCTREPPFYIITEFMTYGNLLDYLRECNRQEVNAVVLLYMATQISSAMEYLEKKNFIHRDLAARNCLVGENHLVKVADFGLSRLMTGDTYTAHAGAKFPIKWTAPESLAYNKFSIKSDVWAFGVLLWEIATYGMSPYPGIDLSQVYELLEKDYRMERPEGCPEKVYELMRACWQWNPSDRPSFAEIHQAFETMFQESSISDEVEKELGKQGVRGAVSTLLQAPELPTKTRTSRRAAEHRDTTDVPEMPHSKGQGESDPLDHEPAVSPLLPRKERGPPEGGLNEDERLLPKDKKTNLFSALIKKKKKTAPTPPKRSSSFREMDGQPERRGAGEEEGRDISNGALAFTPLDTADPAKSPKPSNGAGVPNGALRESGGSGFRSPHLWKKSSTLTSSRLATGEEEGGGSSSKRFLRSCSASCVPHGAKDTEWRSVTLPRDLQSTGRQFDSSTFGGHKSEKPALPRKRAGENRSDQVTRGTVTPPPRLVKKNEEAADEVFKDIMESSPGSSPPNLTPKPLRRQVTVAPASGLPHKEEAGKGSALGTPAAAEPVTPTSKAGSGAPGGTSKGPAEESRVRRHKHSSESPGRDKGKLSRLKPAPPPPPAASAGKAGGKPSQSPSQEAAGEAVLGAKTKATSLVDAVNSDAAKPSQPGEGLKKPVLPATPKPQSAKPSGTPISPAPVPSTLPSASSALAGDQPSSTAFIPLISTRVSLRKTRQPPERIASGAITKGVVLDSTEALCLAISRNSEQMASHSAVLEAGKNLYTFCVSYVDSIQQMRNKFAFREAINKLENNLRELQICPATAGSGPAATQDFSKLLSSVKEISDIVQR

| Compound | IC50 |
| --- | --- |
| Cc1cn(-c2cc(CCS(N)(=O)=O)cc(NC(=O)c3ccc(C)c(Nc4nccc(-c5ccccc5)n4)c3)c2)cn1 | > 10 µM |
| Cc1cn(-c2cc(/C=C/C(=O)O)cc(NC(=O)c3ccc(C)c(Nc4nccc(-c5ccccc5)n4)c3)c2)cn1 | > 10 µM |
| Cc1cn(-c2cc(NC(=O)c3ccc(C)c(Oc4ccccc4)c3)cc(C(F)(F)F)c2)cn1 | > 10 µM |
| Cc1cn(-c2cc(NC(=O)c3ccc(C)c(Nc4nccc(-c5ccccc5)n4)c3)cc(N3CCN(C)CC3)c2)cn1 | > 10 µM |

biological target: Platelet-derived growth factor receptor beta (Homo sapiens, UniProt P09619); assay: as §2, with “GST-tagged PDGFRbeta cytoplasmic domain (557” for “His-tagged Abl (2”, “1106” for “1130”, “P22” for “P2”; conditions: not given
Sequence (P09619 whole entry, the tested form may be a part): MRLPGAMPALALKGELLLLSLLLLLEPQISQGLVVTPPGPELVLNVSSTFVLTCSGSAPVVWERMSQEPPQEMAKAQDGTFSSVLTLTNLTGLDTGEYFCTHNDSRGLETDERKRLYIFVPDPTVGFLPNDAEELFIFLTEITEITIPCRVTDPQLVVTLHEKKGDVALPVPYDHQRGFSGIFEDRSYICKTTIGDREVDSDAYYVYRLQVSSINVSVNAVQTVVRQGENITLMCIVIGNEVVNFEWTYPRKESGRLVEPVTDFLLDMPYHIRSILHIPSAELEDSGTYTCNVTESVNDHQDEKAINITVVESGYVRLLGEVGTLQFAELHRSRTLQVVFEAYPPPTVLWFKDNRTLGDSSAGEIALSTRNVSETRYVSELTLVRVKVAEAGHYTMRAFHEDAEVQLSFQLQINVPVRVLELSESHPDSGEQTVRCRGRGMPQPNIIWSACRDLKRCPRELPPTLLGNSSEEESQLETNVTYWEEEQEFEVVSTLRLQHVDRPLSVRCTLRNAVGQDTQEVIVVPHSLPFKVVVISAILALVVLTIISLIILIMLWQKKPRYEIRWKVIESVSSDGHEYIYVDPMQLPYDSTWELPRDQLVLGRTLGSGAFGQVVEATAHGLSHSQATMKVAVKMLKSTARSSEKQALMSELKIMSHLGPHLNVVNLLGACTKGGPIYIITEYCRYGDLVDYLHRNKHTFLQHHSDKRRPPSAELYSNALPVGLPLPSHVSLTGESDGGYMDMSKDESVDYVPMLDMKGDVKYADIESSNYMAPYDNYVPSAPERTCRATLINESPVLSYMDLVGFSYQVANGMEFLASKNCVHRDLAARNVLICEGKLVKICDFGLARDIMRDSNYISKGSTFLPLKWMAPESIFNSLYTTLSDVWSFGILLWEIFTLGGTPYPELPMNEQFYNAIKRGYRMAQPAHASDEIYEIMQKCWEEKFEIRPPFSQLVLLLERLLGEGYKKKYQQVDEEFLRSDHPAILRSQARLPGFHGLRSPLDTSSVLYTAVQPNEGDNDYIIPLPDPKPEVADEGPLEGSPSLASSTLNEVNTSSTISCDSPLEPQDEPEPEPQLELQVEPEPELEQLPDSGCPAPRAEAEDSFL

| Compound | IC50 |
| --- | --- |
| Cc1cn(-c2cc(CCS(N)(=O)=O)cc(NC(=O)c3ccc(C)c(Nc4nccc(-c5ccccc5)n4)c3)c2)cn1 | > 10 µM |
| Cc1cn(-c2cc(/C=C/C(=O)O)cc(NC(=O)c3ccc(C)c(Nc4nccc(-c5ccccc5)n4)c3)c2)cn1 | > 10 µM |
| Cc1cn(-c2cc(NC(=O)c3ccc(C)c(Oc4ccccc4)c3)cc(C(F)(F)F)c2)cn1 | > 10 µM |
| Cc1cn(-c2cc(NC(=O)c3ccc(C)c(Nc4nccc(-c5ccccc5)n4)c3)cc(N3CCN(C)CC3)c2)cn1 | > 10 µM |

biological target: Proto-oncogene tyrosine-protein kinase Src (Homo sapiens, UniProt P12931); assay: Inhibition of recombinant human full-length N-terminal GST-tagged SRC (1 to 536 residues) expressed in baculovirus expression system using FAM-labelled P4 peptide as substrate preincubated for 10 mins followed by substrate addition and measured after 1 hr in presence of ATP by fluorescence assay; conditions: not given

| Compound | IC50 |
| --- | --- |
| Cc1cn(-c2cc(CCS(N)(=O)=O)cc(NC(=O)c3ccc(C)c(Nc4nccc(-c5ccccc5)n4)c3)c2)cn1 | > 10 µM |
| Cc1cn(-c2cc(/C=C/C(=O)O)cc(NC(=O)c3ccc(C)c(Nc4nccc(-c5ccccc5)n4)c3)c2)cn1 | > 10 µM |
| Cc1cn(-c2cc(NC(=O)c3ccc(C)c(Oc4ccccc4)c3)cc(C(F)(F)F)c2)cn1 | > 10 µM |
| Cc1cn(-c2cc(NC(=O)c3ccc(C)c(Nc4nccc(-c5ccccc5)n4)c3)cc(N3CCN(C)CC3)c2)cn1 | > 10 µM |

tested on: not listed separately; assay: Clearance in CD1 mouse at 0.4 mg/kg, iv administered as cassette dose measured upto 24 hrs by LC-MS/MS analysis; type: ADME, organism-based; conditions: in vivo
In short: (§3)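 Male CD1 mice (second cassette 28–29 g, 7–8 weeks) given one IV 5-in-1 cassette at 0.4 mg/kg per compound in 5% DMAC/5% Solutol HS15/90% saline. Blood (~20 µL) into K2EDTA from the facial vein at 0.083–24 h, terminal bleed by cardiac puncture under isoflurane. Blood diluted with deionised water, stored at −80 °C, analysed by positive-ESI mass spectrometry.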

| Compound | clearance |
| --- | --- |
| Cc1cn(-c2cc(CCS(N)(=O)=O)cc(NC(=O)c3ccc(C)c(Nc4nccc(-c5ccccc5)n4)c3)c2)cn1 | 110 mL/min/kg |
| Cc1cn(-c2cc(NC(=O)c3ccc(C)c(Oc4ccccc4)c3)cc(C(F)(F)F)c2)cn1 | 12.5 mL/min/kg |
| Cc1cn(-c2cc(NC(=O)c3ccc(C)c(Nc4nccc(-c5ccccc5)n4)c3)cc(N3CCN(C)CC3)c2)cn1 | 32.8 mL/min/kg |

tested on: not listed separately; assay: Volume of distribution at steady state in CD1 mouse at 0.4 mg/kg, iv administered as cassette dose measured upto 24 hrs by LC-MS/MS analysis; type: ADME, organism-based; conditions: in vivo, read-out: Vdss; in short: as §3

| Compound | Vd |
| --- | --- |
| Cc1cn(-c2cc(CCS(N)(=O)=O)cc(NC(=O)c3ccc(C)c(Nc4nccc(-c5ccccc5)n4)c3)c2)cn1 | 1.72 L/kg |
| Cc1cn(-c2cc(NC(=O)c3ccc(C)c(Oc4ccccc4)c3)cc(C(F)(F)F)c2)cn1 | 1.69 L/kg |
| Cc1cn(-c2cc(NC(=O)c3ccc(C)c(Nc4nccc(-c5ccccc5)n4)c3)cc(N3CCN(C)CC3)c2)cn1 | 4.3 L/kg |

tested on: not listed separately; assay: Terminal half life in CD1 mouse at 0.4 mg/kg, iv administered as cassette dose measured upto 24 hrs by LC-MS/MS analysis; type: ADME, organism-based; conditions: in vivo, read-out: beta t1/2 (converted); in short: as §3

| Compound | half-life |
| --- | --- |
| Cc1cn(-c2cc(CCS(N)(=O)=O)cc(NC(=O)c3ccc(C)c(Nc4nccc(-c5ccccc5)n4)c3)c2)cn1 | 0.216 h |
| Cc1cn(-c2cc(NC(=O)c3ccc(C)c(Oc4ccccc4)c3)cc(C(F)(F)F)c2)cn1 | 2.15 h |
| Cc1cn(-c2cc(NC(=O)c3ccc(C)c(Nc4nccc(-c5ccccc5)n4)c3)cc(N3CCN(C)CC3)c2)cn1 | 2.21 h |

tested on: not listed separately; assay: AUClast in CD1 mouse at 0.4 mg/kg, iv administered as cassette dose measured upto 24 hrs by LC-MS/MS analysis; type: ADME, organism-based; parameters: time < 24 hr, dose 0.4 mg/kg, route intravenous; conditions: in vivo; in short: as §3

| Compound | AUC(0-t) at 24 h |
| --- | --- |
| Cc1cn(-c2cc(CCS(N)(=O)=O)cc(NC(=O)c3ccc(C)c(Nc4nccc(-c5ccccc5)n4)c3)c2)cn1 | 58.5 ng·h/mL |
| Cc1cn(-c2cc(NC(=O)c3ccc(C)c(Oc4ccccc4)c3)cc(C(F)(F)F)c2)cn1 | 508 ng·h/mL |
| Cc1cn(-c2cc(NC(=O)c3ccc(C)c(Nc4nccc(-c5ccccc5)n4)c3)cc(N3CCN(C)CC3)c2)cn1 | 189 ng·h/mL |

tested on: not listed separately; assay: AUCinfinity in CD1 mouse at 0.4 mg/kg, iv administered as cassette dose measured upto 24 hrs by LC-MS/MS analysis; type: ADME, organism-based; parameters: dose 0.4 mg/kg, route intravenous, time infinity; conditions: in vivo; in short: as §3

| Compound | AUC(0-inf) |
| --- | --- |
| Cc1cn(-c2cc(CCS(N)(=O)=O)cc(NC(=O)c3ccc(C)c(Nc4nccc(-c5ccccc5)n4)c3)c2)cn1 | 63.7 ng·h/mL |
| Cc1cn(-c2cc(NC(=O)c3ccc(C)c(Oc4ccccc4)c3)cc(C(F)(F)F)c2)cn1 | 541 ng·h/mL |
| Cc1cn(-c2cc(NC(=O)c3ccc(C)c(Nc4nccc(-c5ccccc5)n4)c3)cc(N3CCN(C)CC3)c2)cn1 | 204 ng·h/mL |

tested on: not listed separately; assay: Mean residence time (0 to infinity) in CD1 mouse at 0.4 mg/kg, iv administered as cassette dose measured upto 24 hrs by LC-MS analysis; type: ADME, organism-based; conditions: in vivo; in short: as §3

| Compound | MRT inf |
| --- | --- |
| Cc1cn(-c2cc(CCS(N)(=O)=O)cc(NC(=O)c3ccc(C)c(Nc4nccc(-c5ccccc5)n4)c3)c2)cn1 | 0.239 h |
| Cc1cn(-c2cc(NC(=O)c3ccc(C)c(Oc4ccccc4)c3)cc(C(F)(F)F)c2)cn1 | 2.27 h |
| Cc1cn(-c2cc(NC(=O)c3ccc(C)c(Nc4nccc(-c5ccccc5)n4)c3)cc(N3CCN(C)CC3)c2)cn1 | 2.16 h |

tested on: PCSK9/LDLR (Homo sapiens), Q8NBP7+P01130 [D374Y]; assay: Inhibition of PCSK9 D374Y mutant (unknown origin) and LDLR protein-protein interaction in human HepG2 cells assessed as increase in Bodipy FL-labelled LDL uptake preincubated for 16 hrs followed by Bodipy FL-labelled LDL addition and measured after 4 hrs by fluorescence assay; type: cell-based; conditions: not given
In short: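 HepG2 cells seeded at 2 × 10^5 cells/mL and attached overnight, then incubated 16 h with PCSK9-D374Y (2 μg/mL) plus compound (0.1 or 1 µM). Medium replaced with 10 μg/mL Bodipy FL LDL for 4 h. Cells washed with warm PBS; fluorescence read at ex 485/em 530 nm. Mean ± S.D.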

| Compound | inhibition |
| --- | --- |
| Cc1cn(-c2cc(NC(=O)c3ccc(C)c(Nc4nccc(-c5ccccc5)n4)c3)cc(N3CCN(C)CC3)c2)cn1 | Dose-dependent effect |

biological target: PCSK9/LDLR (Homo sapiens) (UniProt Q8NBP7+P01130); assay: Inhibition of recombinant human His-tagged PCSK9 interaction with recombinant LDLR AB domain (unknown origin) at higher concentration measured after 3 hrs by horseradish peroxidase-coupled TMB substrate based spectrophotometry relative to control; type: protein assay; conditions: not given; in short: as §1

| Compound | Imax |
| --- | --- |
| Cc1cn(-c2cc(NC(=O)c3ccc(C)c(Nc4nccc(-c5ccccc5)n4)c3)cc(N3CCN(C)CC3)c2)cn1 | > 35% |
